Results taken from ChEMBL document CHEMBL1671620, “Mutations in the fks1 gene in Candida albicans, C. tropicalis, and C. krusei correlate with elevated caspofungin MICs uncovered in AM3 medium using the method of the European Committee on Antibiotic Susceptibility Testing” (2008).
Values after ≈ are worked out from the molar mass of the structure shown.

Key:
[1] = tested on: Candida albicans; assay: Antifungal activity against Candida albicans isolate 1 expressing wild type 1,3-beta-glucan synthase grown on AM3 media after 48 hrs by EUCAST microdilution method; format: functional; details: isolate 1, 24 h, in the assay text read “24 hrs” for “48 hrs”
Summary of the method: (§1)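 EUCAST (AFST-EUCAST) broth microdilution with caspofungin at 0.015 to 8 μg/ml final, in AM3 with glucose added to 2% final. Final inoculum was 10⁵ yeast cells/ml, with microplates prepared in batches and stored at −20°C. Plates were incubated at 35°C in humid ambient air and read spectrophotometrically after shaking at 24 h and 48 h. MIC was ≥50% growth reduction versus drug-free well; 90% end point also read at both times.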

[2] = tested on: Candida albicans; assay: Antifungal activity against Candida albicans isolate 2 expressing wild type 1,3-beta-glucan synthase grown on AM3 media after 48 hrs by EUCAST microdilution method; format: functional; details: isolate 2, 24 h, in the assay text read “24 hrs” for “48 hrs”; summary of the method: as §1
[3] = tested on: Candida albicans; assay: Antifungal activity against Candida albicans isolate 4 expressing wild type 1,3-beta-glucan synthase grown on AM3 media after 48 hrs by EUCAST microdilution method; format: functional; details: isolate 4, 24 h, in the assay text read “after 24 hrs” for “after 48 hrs”; summary of the method: as §1
[4] = tested on: Candida albicans; assay: Antifungal activity against Candida albicans isolate 6 expressing wild type 1,3-beta-glucan synthase grown on AM3 media after 48 hrs by EUCAST microdilution method; format: functional; details: isolate 6, 24 h, in the assay text read “after 24 hrs” for “after 48 hrs”; summary of the method: as §1
[5] = tested on: Candida albicans; assay: Antifungal activity against Candida albicans isolate 11 expressing wild type 1,3-beta-glucan synthase grown on AM3 media after 48 hrs by EUCAST microdilution method; format: functional; details: isolate 11, 24 h, in the assay text read “after 24 hrs” for “after 48 hrs”; summary of the method: as §1
[6] = tested on: Candida albicans; assay: Antifungal activity against Candida albicans isolate 17 expressing wild type 1,3-beta-glucan synthase grown on AM3 media after 48 hrs by EUCAST microdilution method; format: functional; details: isolate 17, 24 h, in the assay text read “after 24 hrs” for “after 48 hrs”; summary of the method: as §1
[7] = tested on: Candida albicans; assay: Antifungal activity against Candida albicans isolate 14 expressing wild type 1,3-beta-glucan synthase grown on AM3 media after 48 hrs by EUCAST microdilution method; format: functional; details: isolate 14, 24 h, in the assay text read “after 24 hrs” for “after 48 hrs”; summary of the method: as §1
[8] = tested on: Pichia kudriavzevii; assay: Antifungal activity against Candida krusei ATCC 6258 expressing wild type 1,3-beta-glucan synthase grown on RPMI media after 24 hrs by EUCAST microdilution method; details: ATCC 6258, 24 h
[9] = tested on: Candida albicans; assay: Antifungal activity against Candida albicans isolate 1 expressing wild type 1,3-beta-glucan synthase grown on RPMI media after 24 hrs by EUCAST microdilution method; details: isolate 1, 24 h
[10] = tested on: Candida albicans; assay: Antifungal activity against Candida albicans isolate 2 expressing wild type 1,3-beta-glucan synthase grown on RPMI media after 24 hrs by EUCAST microdilution method; details: isolate 2, 24 h
[11] = tested on: Candida albicans; assay: Antifungal activity against Candida albicans isolate 3 expressing wild type 1,3-beta-glucan synthase grown on RPMI media after 24 hrs by EUCAST microdilution method; details: isolate 3, 24 h
[12] = tested on: Candida albicans; assay: Antifungal activity against Candida albicans isolate 4 expressing wild type 1,3-beta-glucan synthase grown on RPMI media after 24 hrs by EUCAST microdilution method; details: isolate 4, 24 h
[13] = tested on: Candida albicans; assay: Antifungal activity against Candida albicans isolate 5 expressing wild type 1,3-beta-glucan synthase grown on RPMI media after 24 hrs by EUCAST microdilution method; details: isolate 5, 24 h
[14] = tested on: Candida albicans; assay: Antifungal activity against Candida albicans isolate 8 expressing wild type 1,3-beta-glucan synthase grown on RPMI media after 24 hrs by EUCAST microdilution method; details: isolate 8, 24 h
[15] = tested on: Candida albicans; assay: Antifungal activity against Candida albicans isolate 7 expressing wild type 1,3-beta-glucan synthase grown on RPMI media after 24 hrs by EUCAST microdilution method; details: isolate 7, 24 h
[16] = tested on: Candida albicans; assay: Antifungal activity against Candida albicans isolate 15 expressing wild type 1,3-beta-glucan synthase grown on RPMI media after 24 hrs by EUCAST microdilution method; details: isolate 15, 24 h
[17] = tested on: Candida albicans; assay: Antifungal activity against Candida albicans isolate 25 expressing wild type 1,3-beta-glucan synthase grown on RPMI media after 24 hrs by EUCAST microdilution method; details: isolate 25, 24 h
[18] = tested on: Candida albicans; assay: Antifungal activity against Candida albicans isolate 11 expressing wild type 1,3-beta-glucan synthase grown on RPMI media after 24 hrs by EUCAST microdilution method; details: isolate 11, 24 h
[19] = tested on: Candida albicans; assay: Antifungal activity against Candida albicans isolate 13 expressing wild type 1,3-beta-glucan synthase grown on RPMI media after 24 hrs by EUCAST microdilution method; details: isolate 13, 24 h
[20] = tested on: Candida albicans; assay: Antifungal activity against Candida albicans isolate 16 expressing wild type 1,3-beta-glucan synthase grown on RPMI media after 24 hrs by EUCAST microdilution method; details: isolate 16, 24 h
[21] = tested on: Pichia kudriavzevii; assay: Antifungal activity against Candida krusei isolate 1 harboring 1,3-beta-glucan synthase HS1 point mutant grown on RPMI media after 24 hrs by EUCAST microdilution method; details: isolate 1, 24 h
[22] = tested on: Candida albicans; assay: Antifungal activity against Candida albicans isolate 20 harboring 1,3-beta-glucan synthase HS1 point mutant grown on AM3 media after 24 hrs by EUCAST microdilution method; details: isolate 20, 24 h
[23] = tested on: Candida albicans; assay: Antifungal activity against Candida albicans isolate 21 harboring 1,3-beta-glucan synthase HS1 point mutant grown on AM3 media after 24 hrs by EUCAST microdilution method; details: isolate 21, 24 h
[24] = tested on: Candida albicans; assay: Antifungal activity against Candida albicans isolate 19 harboring 1,3-beta-glucan synthase HS1 point mutant grown on RPMI media after 24 hrs by EUCAST microdilution method; details: isolate 19, 24 h
[25] = tested on: Candida albicans; assay: Antifungal activity against Candida albicans isolate 22 harboring 1,3-beta-glucan synthase HS1 point mutant grown on RPMI media after 24 hrs by EUCAST microdilution method; details: isolate 22, 24 h
[26] = tested on: Candida albicans; assay: Antifungal activity against Candida albicans isolate 24 harboring 1,3-beta-glucan synthase HS1 point mutant grown on RPMI media after 24 hrs by EUCAST microdilution method; details: isolate 24, 24 h
[27] = tested on: Candida tropicalis; assay: Antifungal activity against Candida tropicalis isolate 2 harboring 1,3-beta-glucan synthase HS1 point mutant grown on AM3 media after 24 hrs by EUCAST microdilution method; details: isolate 2, 24 h

Structure (SMILES): CC[C@H](C)C[C@H](C)CCCCCCCCC(=O)N[C@H]1C[C@@H](O)[C@@H](NCCN)NC(=O)[C@@H]2[C@@H](O)CCN2C(=O)[C@H]([C@H](O)CCN)NC(=O)[C@H]([C@H](O)[C@@H](O)c2ccc(O)cc2)NC(=O)[C@@H]2C[C@@H](O)CN2C(=O)[C@H]([C@@H](C)O)NC1=O [CASPOFUNGIN]
- MIC [1]: 0.03 µg/mL (≈ 0.0274 µM)
- MIC [2]: 0.03 µg/mL (≈ 0.0274 µM)
- MIC [3]: 0.03 µg/mL (≈ 0.0274 µM)
- MIC [4]: 0.03 µg/mL (≈ 0.0274 µM)
- MIC [5]: 0.03 µg/mL (≈ 0.0274 µM)
- MIC [6]: 0.03 µg/mL (≈ 0.0274 µM)
- MIC [7]: 0.03 µg/mL (≈ 0.0274 µM)
- MIC [8]: 1 µg/mL (≈ 0.915 µM)
- MIC [9]: 0.25 µg/mL (≈ 0.229 µM)
- MIC [10]: 0.25 µg/mL (≈ 0.229 µM)
- MIC [11]: 0.25 µg/mL (≈ 0.229 µM)
- MIC [12]: 0.5 µg/mL (≈ 0.457 µM)
- MIC [13]: 0.5 µg/mL (≈ 0.457 µM)
- MIC [14]: 0.5 µg/mL (≈ 0.457 µM)
- MIC [15]: 0.5 µg/mL (≈ 0.457 µM)
- MIC [16]: 0.25 µg/mL (≈ 0.229 µM)
- MIC [17]: 0.25 µg/mL (≈ 0.229 µM)
- MIC [18]: 0.5 µg/mL (≈ 0.457 µM)
- MIC [19]: 0.5 µg/mL (≈ 0.457 µM)
- MIC [20]: 0.5 µg/mL (≈ 0.457 µM)
- MIC [21]: 8 µg/mL (≈ 7.32 µM)
- MIC [22]: 2 µg/mL (≈ 1.83 µM)
- MIC [23]: 1 µg/mL (≈ 0.915 µM)
- MIC [24]: 1 µg/mL (≈ 0.915 µM)
- MIC [25]: 2 µg/mL (≈ 1.83 µM)
- MIC [26]: 4 µg/mL (≈ 3.66 µM)
- MIC [27]: 1 µg/mL (≈ 0.915 µM)
